In one assay the test system is Microsporum canis. Description: Antimicrobial activity against Microsporum canis up to 100 ug/mL. Format: functional, organism-based. An outline of the steps: (§1)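 Minimum inhibitory concentration was measured in a microtiter plate growth bioassay against a panel of human and agricultural fungal pathogens and Gram-positive and Gram-negative bacteria.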
Another assay deals with Staphylococcus aureus. Briefly: Antimicrobial activity against Staphylococcus aureus. Format: functional.
The next assay relates to Pseudomonas savastanoi. Description: Antimicrobial activity against Pseudomonas savastanoi up to 100 ug/mL. The format is functional, organism-based. An outline of the steps:
as §1

A further assay concerns Fusarium culmorum. Briefly: Antimicrobial activity against Fusarium culmorum up to 100 ug/mL. The format is functional, organism-based. An outline of the steps:
as §1

In a further assay the test system is Heterobasidion annosum. Description: Antimicrobial activity against Heterobasidion annosum up to 100 ug/mL. Format: functional, organism-based. An outline of the steps: as §1
The next assay has as its system Pseudomonas syringae. Briefly: Antimicrobial activity against Pseudomonas syringae pv. syringae. The format is functional.
The subject of another assay is Fusarium oxysporum. Description: Antimicrobial activity against Fusarium oxysporum up to 100 ug/mL. Format: functional, organism-based. An outline of the steps:
as §1

The subject of a further assay is Aspergillus fumigatus. Briefly: Antimicrobial activity against Aspergillus fumigatus up to 100 ug/mL. The format is functional, organism-based. An outline of the steps:
as §1

The subject of the next assay is Candida albicans. Briefly: Antimicrobial activity against Candida albicans up to 100 ug/mL. Format: functional, organism-based. An outline of the steps:
as §1

The test system of another assay is Drechslera. Description: Antimicrobial activity against Drechslera sorokiniana up to 100 ug/mL. The format is functional, organism-based. An outline of the steps:
as §1

Calls of active or inactive are those of the source. The rule behind the calls is not given here.

Usually MIC stands for the lowest concentration that inhibits growth of the organism. Take `CCCCCCCCCC(O)/C=C/C(C)=C/CC(=O)NC[C@H](O)[C@H](C)C(=O)NCC/C=C/C=C/C=C/C(=O)O` (mixture of isomers) [PSEUDOTRIENIC ACID A]: the outcome in the assay with Microsporum canis, in the assay with Pseudomonas savastanoi, with Fusarium culmorum, with Heterobasidion annosum, in the assay with Fusarium oxysporum and in the assay on Aspergillus fumigatus was inactive. In addition, the outcome in the assay with Candida albicans and in the assay on Drechslera was inactive. The MIC against Staphylococcus aureus and in the assay on Pseudomonas syringae was 70 µg/mL in each case.
As to `CCCCCCCC(O)/C=C/C(C)=C/CC(=O)NC[C@H](O)[C@H](C)C(=O)NCC/C=C/C=C/C=C/C(=O)O` (mixture of isomers) [PSEUDOTRIENIC ACID B], the result with Microsporum canis, in the assay with Pseudomonas savastanoi, in the assay on Fusarium culmorum, with Heterobasidion annosum, in the assay with Fusarium oxysporum and in the assay on Aspergillus fumigatus was inactive. Moreover, the result in the assay with Candida albicans and in the assay on Drechslera was inactive. Moreover, the MIC in the assay with Staphylococcus aureus and in the assay with Pseudomonas syringae was 70 µg/mL throughout.

Source of the values: ChEMBL document CHEMBL1158809, “Pseudotrienic acids A and B, two bioactive metabolites from Pseudomonas sp. MF381-IODS” (2005).
